Measured values reported in PubChem BioAssay AID602423 (Sanford-Burnham Center for Chemical Genomics, 2012).
The source made the active and inactive calls.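 Rule for the calls: active = IC50 at or below 20 µM; inactive = the rest.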

Biological target: glucose-6-phosphate dehydrogenase-6-phosphogluconolactonase (PfGluPho), Plasmodium falciparum 3D7
Experiment: PfGluPho enzyme inhibitors, SAR follow-up, biochemical, fluorescence intensity, dose response, set 4 (AID 602423)
Details: recombinant PfGluPho, resazurin-diaphorase NADPH fluorescence
In short: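 System – PfGluPho, the glucose-6-phosphate dehydrogenase of Plasmodium falciparum · Quantity – enzyme 0.05 µg/mL · Medium – Tris buffer pH 7.5 with MgCl2, BSA and Tween 20 · Timing – reaction 2 h, room temperature, dark · Detection – coupled fluorescence, Ex 530/Em 590 nm · Benchmarks – low control without G6P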

| SMILES | IC50 |
| --- | --- |
| CCN1CCC[C@@H]1CNC(=O)c1ccc2c(c1)NC(=O)c1cc(C)ccc1S2 | inactive |
| CN1CCCC1CNC(=O)c1ccc2c(c1)NC(=O)c1ccccc1S2 (configuration not stated) | inactive |
| O=C(NC[C@H]1CCCN1)c1ccc2c(c1)NC(=O)c1ccccc1S2 | inactive |
| CCN1CCC[C@@H]1CNC(=O)c1ccc2c(c1)NC(=O)c1cc(F)ccc1S2 | inactive |
| CCCN1CCCCC1CNC(=O)c1ccc2c(c1)NC(=O)c1ccccc1S2 (configuration not stated) | inactive |
| CCCN1CCC[C@@H]1CNC(=O)c1ccc2c(c1)NC(=O)c1ccccc1S2 | 15.1 µM |
| CCCCCCN1CCCC1CNC(=O)c1ccc2c(c1)NC(=O)c1ccccc1S2 (configuration not stated) | inactive |
| CN1CCC(NC(=O)c2ccc3c(c2)NC(=O)c2ccccc2S3)C1 (configuration not stated) | > 80 µM (inactive) |
| CCN1CCC(NC(=O)c2ccc3c(c2)NC(=O)c2ccccc2S3)C1 (configuration not stated) | inactive |
| CCN1CCC[C@@H]1CNC(=O)c1ccc2c(c1)NC(=O)c1ccccc1N2 | > 80 µM (inactive) |
| CCN1CCCCC1CNC(=O)c1ccc2c(c1)NC(=O)c1ccccc1S2 (configuration not stated) | > 80 µM (inactive) |
| CN1CCCCC1CNC(=O)c1ccc2c(c1)NC(=O)c1ccccc1S2 (configuration not stated) | inactive |
| CCN1CCC[C@@H]1CNC(=O)c1ccc2c(c1)NC(=O)c1ccc(F)cc1S2 | 2.98 µM |
| CCCN1CCC(NC(=O)c2ccc3c(c2)NC(=O)c2ccccc2S3)C1 (configuration not stated) | inactive |
| CCCCN1CCCC1CNC(=O)c1ccc2c(c1)NC(=O)c1ccccc1S2 (configuration not stated) | 19.9 µM |
| CCN1CCC[C@@H]1CNC(=O)c1ccc2c(c1)NC(=O)c1cccc(C)c1S2 | 0.187 µM |
| O=C(NCC1CCCCN1)c1ccc2c(c1)NC(=O)c1ccccc1S2 (configuration not stated) | inactive |
